Each structure is given as a SMILES string.

The nature of this data set: Toxicity liver stage against HepG2, at 10uM. The format is cell-based. As to conditions: human, HepG2-A16-CD81EGFP cells; read-out: INHIBITION
Also on record: test concentration 10 uM, cell line HepG2-A16-CD81EGFP. An outline of the steps: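 Uninfected HepG2-A16-CD81EGFP cells, 3 × 10^3 per well, 1536-well, plated on prespotted compound at 10 μM final, parasite-free screening media added to match infected plates; puromycin 10 μM positive, DMSO 0.5% negative; run in parallel with 48 h PbLuc assay at 37 °C, 5% CO2; viability by CellTiter-Glo luminescence, normalized to controls.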
For `CC(C)Oc1ccc(C(=O)Nc2nncs2)cn1`, the cytotoxicity at 10 µM is -7.94%.
To `COc1ccc(-c2cc(CC3(NCc4ccc(C)o4)COC3)no2)cc1` belongs -5.88%.
For the compound `O=C1CC(NS(=O)(=O)c2ccc(F)c(Cl)c2)CN1` (stereo not given), the cytotoxicity at 10 µM is 6.32%.
To `COCC1CN(C(=O)Cc2ccccn2)Cc2ncn(C)c21` (stereo not given) belongs 1.73%; to `CC(C)(C)c1noc(-c2ccnc(-n3cnc(C(=O)O)c3)c2)n1`, 5.41%.
For `CNC(=O)c1cc2c(nc1NCC(C)C)CCN(S(=O)(=O)C1CC1)CC2` the value was -4.88%; for `CCCn1nccc1C(=O)Nc1ncc(C)s1`, 8.05%; for `Cc1cn[nH]c1C1COCCN1C(=O)c1ccc2c(c1)CCCC2` (stereo not given), -0.21%.
For `Cc1cc(N2CCCC(O)(CN(C)C(=O)CCN)C2)c2cnccc2n1` (stereo not given) the value was -1.49%.
For the compound `Cc1cc(O)cc(C2CCCN2C(=O)c2ccn(C)n2)n1` (stereo not given), the cytotoxicity at 10 µM was -2.82%.
To `Fc1cccc(CN2CCC(c3noc(-c4ccccn4)n3)CC2)c1F` belongs -12.8%.
To `CC(CNC(=O)c1cccc(-n2cccn2)n1)Cn1ccnc1` (stereo not given) belongs 7.73%.
For `C=C(C)Cn1cc(C(N)=O)nc1C1CC1`, the cytotoxicity at 10 µM came out at 14.5%.
For `OCCN1CCN(Cc2cn(-c3ccccc3)nn2)CC1` the value was 1.42%; for `O=C(NC1CCN(C2CC2)CC1)c1cn(-c2ccc(Cl)cc2)nn1`, -2.87%.
To `CC(C)N1CCC(NC(=O)NCc2ccccc2)CC1` belongs 5.89%; to `NS(=O)(=O)CCN1CCN(c2cc(F)ccc2F)CC1`, -14.4%; to `Cc1nnc2n1CCN(CC(=O)NC(C)c1cc3ccccc3o1)C2` (stereo not given), -9.79%.
To `CC(C)N1CCCC(N2CCOC3(CCCC3)C2)C1=O` (stereo not given) belongs -7.33%.
As for `O=C(c1cnn(-c2ccccc2)c1)N1CCN(c2cnccn2)CC1`, the cytotoxicity at 10 µM came to 5.37%.
In the case of `CNS(=O)(=O)CCCn1nnc(-c2ccc(F)c(C)c2)n1`, the cytotoxicity at 10 µM is -1.52%.
`CN(C)S(=O)(=O)Nc1ccc(-n2nccc2C(F)(F)F)cc1`: the cytotoxicity at 10 µM worked out at 5.65%.
For `CC(=O)N1CCCC1c1cccc(C)c1C` (stereo not given) the value was 10.8%; for `COc1ccccc1C(C)CC(=O)N1CCCS1(=O)=O` (stereo not given), -11.6%.
To `CCc1ccc(CN(C(=O)CCn2cc(S(N)(=O)=O)cn2)C2CC2)cc1` belongs 6.37%; to `CN(Cc1cccc(OC(F)(F)F)c1)Cc1cnn(C)c1`, -3.41%.
For `COc1ccc2c(ccn2CC(=O)N2CCCC2Cn2cccn2)c1` (stereo not given) the value was -0.429%; for `CC(C)CCNC(=O)c1ccc(-c2ccco2)[nH]c1=O`, -9.62%.
Regarding `CCN(CC)C(=O)c1ccc(-c2ccsc2)nc1C`, the cytotoxicity at 10 µM is -13.4%.
To `CN(C)C(=O)c1ccc(-c2cccc3c2CCNC3)o1` belongs -0.537%; to `CC(C)=CCN1CCN(C(=O)c2cc(C)n[nH]2)[C@H]2CS(=O)(=O)C[C@H]21`, -6.9%.
For `NC(=O)c1ccc(-c2nc3c(c(=O)[nH]2)CCNC3)cc1` the value was 1.37%; for `O=C(c1cccc(C2CCNC2)c1)N1CCC(c2ncc[nH]2)CC1` (stereo not given), -5.03%; for `CCOc1ccc(C(=O)N2Cc3cnc(CC)nc3C2)o1`, 3.34%.
For `Cc1nc(CN2CC(Cc3ccccc3)CC2=O)no1` (stereo not given) the value was 2.42%; for `Cc1ccc2c(c1)c(CNC(=O)C1CCN(C(C)C)CC1)nn2C`, -14.8%.
Take `CC(=O)N(Cc1ncc(C(C)C)o1)C1CCN(CCC#N)C1` (stereo not given): the cytotoxicity at 10 µM is -6.39%.
As to `O=C(NCc1csc(Br)c1)N1CCOCC1`, the cytotoxicity at 10 µM was -7.45%.
As for `Cc1noc(C2CCN(C(=O)CCc3ccccn3)CC2)n1`, the cytotoxicity at 10 µM is -3.25%.
For `Cc1cccnc1NC(=O)N(CCO)Cc1ccsc1` the value was -11.3%.

These data come from ChEMBL document CHEMBL4513216, “Probing the Open Global Health Chemical Diversity Library for Multistage-Active Starting Points for Next-Generation Antimalarials” (ACS Infect Dis, 2020).
